# Compounds with a hit are over-represented: about 3.1% of the library has one in this group of screens.
# UBC13 polyUb: UBC13 polyubiquitin chain formation inhibitors, primary screen, biochemical, TR-FRET, uHTS; Ubiquitin-conjugating enzyme E2 N (Homo sapiens), P61088; inhibition, % at 20 µM; 330,000 tested, 0.47% active; in the data active = inhibition above about 45%, passing the limit was not always enough
# SENP6 block: SENP6 protease inhibitors, primary screen, biochemical, luminescence, uHTS; Recombinant SENP6 catalytic domain, aminoluciferin luminescence; Sentrin-specific protease 6 (Homo sapiens), Q9GZR1; 330,000 tested, 1.8% active; inhibition, % at 10 µM;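 active = inhibition above about 50% at the single tested dose, limit read from the data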;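 also: plate controls were DMSO wells with enzyme for no effect and DMSO wells lacking enzyme for full effect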
# SENP7 block: SENP7 protease inhibitors, primary screen, biochemical, luminescence, uHTS; Sentrin-specific protease 7 (Homo sapiens), Q9BQF6; recombinant SENP7, Z-RLRGG-aminoluciferin luminescence, 40 min; inhibition, % at 5 µM; 330,000 tested, 1.5% active; AID 434973, 2010;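 active = inhibition above about 50% at the single test dose, limit read from the data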;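 also: plate controls were DMSO with enzyme for no effect and no enzyme buffer wells for full effect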
# Target sequence (Q9BQF6 706-1050 limits assumed): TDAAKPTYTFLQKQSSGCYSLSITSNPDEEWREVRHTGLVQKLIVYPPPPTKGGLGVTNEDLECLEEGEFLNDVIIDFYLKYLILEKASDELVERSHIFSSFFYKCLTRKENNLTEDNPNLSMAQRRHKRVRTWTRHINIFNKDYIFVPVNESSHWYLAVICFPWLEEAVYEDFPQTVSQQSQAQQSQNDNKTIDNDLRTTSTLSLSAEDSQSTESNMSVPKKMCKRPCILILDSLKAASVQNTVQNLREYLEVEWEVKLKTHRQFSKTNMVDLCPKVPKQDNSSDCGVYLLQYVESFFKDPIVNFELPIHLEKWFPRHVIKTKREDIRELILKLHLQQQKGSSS
# SENP8 block-1: human SENP8 protease inhibitors, primary screen, biochemical, fluorescence, Nedd8 protein substrate, uHTS; Sentrin-specific protease 8 (Homo sapiens), Q96LD8; recombinant SENP8; inhibition, % at 20 µM; 360,000 tested, 0.64% active; AID 602440, 2012; in the data active = inhibition mostly above about 40%, no sharp cut-off; inactive = mostly below about 27%
# Target sequence (Q96LD8 whole entry, looked up): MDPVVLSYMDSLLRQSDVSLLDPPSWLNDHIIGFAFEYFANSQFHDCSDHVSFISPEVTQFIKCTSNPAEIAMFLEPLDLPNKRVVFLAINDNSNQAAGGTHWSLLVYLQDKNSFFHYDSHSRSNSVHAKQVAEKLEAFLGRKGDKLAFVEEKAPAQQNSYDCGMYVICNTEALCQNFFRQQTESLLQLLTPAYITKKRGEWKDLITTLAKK
# SENP8 block-2: SENP8 protease inhibitors, primary screen, biochemical, luminescence; purified SENP8, Z-RLRGG-aminoluciferin cleavage; inhibition, % at 10 µM; 330,000 tested, 1.2% active; AID 2540, 2010; in the data active = inhibition above about 50%
# Apaf1 inhib: inhibitors of human Apaf-1 apoptosome, primary screen, biochemical, DEVD-Rh110 fluorescence, uHTS. reconstituted apoptosome caspase-3 activity. 330,000 tested, 0.71% active. inhibition, % at 20 µM. AID 489030, 2010. Apoptotic protease-activating factor 1 (Homo sapiens), O14727; active = inhibition of at least 40% at 20 µM;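 also: plate controls were DMSO wells for no effect and DEVD-CHO caspase inhibitor wells for full effect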
#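 Medium: Hepes buffer, pH 7.5 / System: biochemical Apaf-1 apoptosome reconstitution / Measured by: Rh110 fluorescence, excitation 480 nm, emission 540 nm / Times: compound with Apaf-1, dATP, procaspase-3 30 min, then 50 min reaction, room temperature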
# Apaf-1 inh conf2: Apaf-1 inhibitors, single-dose retest, confirmation, biochemical, fluorescence, DEVD-Rh110, 20 µM; 1,800 tested, 25% active; inhibition, % at 20 µM; reconstituted apoptosome, caspase-3 DEVD-Rh110 fluorescence; shares compounds with Apaf1 inhib; AID 504614, 2011;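 active = mean inhibition of at least 40% at 20 µM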;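 also: plate controls were DMSO wells for no effect and DEVD-CHO caspase inhibitor control wells for full effect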
# Rh110 quench: Rh110 fluorescence interference by putative Apaf-1 inhibitors, confirmation, artefact control for Apaf-1 inhibitor project, biochemical, 20 µM; shares compounds with Apaf1 inhib; quenched caspase reaction; activation (fluorescence interference), % at 20 µM; 1,800 tested, under 10 active;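 active = signal rise of 40% or more at 20 µM, treated as a fluorescence artifact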
# * marks the source's active call; other numbers are inactive results; i = inactive; . = not tested or not shown.
SMILES,UBC13 polyUb,SENP6 block,SENP7 block,SENP8 block-1,SENP8 block-2,Apaf1 inhib,Apaf-1 inh conf2,Rh110 quench
CN(Cc1cccc(C(F)(F)F)c1)C(=O)[C@H]1O[C@@H](n2ccc(N)nc2=O)[C@H](O)[C@@H]1O,.,.,.,3,.,.,.,.
COc1cc2c(cc1OC)CN(Cc1cc(=O)n3c(-c4ccccc4)csc3n1)CC2,-8,4,-2,-406,-9,42*,11,8
CCC(=O)NC1=C(Cl)C(=O)C(NC(=O)CC)=C(Cl)C1=O,-41,23,-5,50*,-13,71*,11,1
CCN1CCc2c(sc(NC(=O)c3ccc(C(=O)c4ccccc4)cc3)c2C(N)=O)C1,20,10,4,-25,9,44*,21,10
CCOC(=O)c1c(C)[nH]c(N=Nc2ccccc2Cl)c1C,-66,-2,31,35,17,9,.,.
Cc1nnc(N/N=C/c2cccc(OCc3ccc(Cl)c(Cl)c3)c2)n1N,3,31,-2,12,-17,77*,16,5
Cc1cnc(-c2nc3ccccc3n2C(C(=O)NC(C)(C)C)c2ccccc2)cn1 (stereo not drawn),.,.,.,-395,.,.,.,.
O=C(N/N=C/c1ccc(-c2ccccc2[N+](=O)[O-])o1)c1cncc(Br)c1,-56,33,9,2,26,81*,36,6
CC(=O)NNc1cc(N2CCOCC2)nc(N2CCOCC2)n1,-7,-8,24,-7,1,2,.,.
CCOc1cc(/C=C\[N+](=O)[O-])ccc1OCC(=O)N1CCOCC1,-13,-12,-5,-5,-9,-7,.,.
CCNC(=O)C1CCCN(C(=O)c2cccc(C(F)(F)F)c2)CC1 (stereo not drawn),.,.,.,10,.,.,.,.
Cc1ccc(S(=O)(=O)N2CC3C(=O)C[C@@H](c4ccccc4)N(S(=O)(=O)c4cccc(Cl)c4)C3CC2c2ccccc2)cc1 (stereo partly drawn),.,.,.,8,.,.,.,.
CCOC(=O)[C@]12CCC=C1N(Cc1ccc3c(c1)OCO3)C(=O)[C@H](CC(=O)NCCc1ccccc1OC)C2,.,.,.,6,.,.,.,.
O=[N+]([O-])c1ccc(COn2nnc3ccccc32)cc1,-12,15,-1,14,-13,-8,.,.
CCOc1cccc(-c2cc(=O)[nH][nH]2)c1,-14,13,13,32,2,44*,9,4
CCCCCCN1CCN(C2CN(Cc3cn(Cc4ccc(C)cc4)nn3)S(=O)(=O)C2)CC1 (stereo not drawn),.,.,.,8,.,.,.,.
O=C1c2ccccc2-c2onc3c(N4CCN(CCO)CC4)cc(N4CCN(C(=O)c5ccco5)CC4)c1c23,-175,20,16,75*,11,52*,35,5
CCOC(=O)N1CCc2c(sc3c2C(=O)NC(c2ccccc2)N3)C1 (stereo not drawn),-22,2,24,-490,31,81*,20,1
Cn1c(CN2CCCC2)nc2cc(NC(=O)COc3ccccc3)ccc21,2,-10,18,-309,-10,53*,20,3
O=C(OCC(=O)N1CCN(S(=O)(=O)c2ccccc2)CC1)c1ccc([N+](=O)[O-])o1,8,41,21,40,10,80*,18,10
CSCCNC(=O)C1(C)CCN1C(=O)c1cc(C)n(C)n1 (stereo not drawn),.,.,.,9,.,.,.,.
Cc1ccc(NC(=O)C2(C)CCN2C(=O)Cc2ccccc2)cc1C (stereo not drawn),.,.,.,8,.,.,.,.
Cc1cc(C)cc(OCC(=O)Nc2ccc(N3CCCC3)cc2)c1,18,-27,-7,2,-14,41*,21,7
N#CC(c1nc2ccccc2nc1N1CCCC1)S(=O)(=O)c1ccccc1 (stereo not drawn),-26,74*,39,-316,72*,64*,13,3
CCOC(=O)[C@]12CCCC=C1N(Cc1ccc(Cl)cc1Cl)C(=O)[C@H](CC(=O)N1CCN(C(=O)c3ccco3)CC1)C2,.,.,.,13,.,.,.,.
SMILES,UBC13 polyUb,SENP6 block,SENP7 block,SENP8 block-1,SENP8 block-2,Apaf1 inhib,Apaf-1 inh conf2,Rh110 quench
COc1cccc(N2CCN(CC(=O)Nc3ccccc3C(=O)NCCc3ccccc3)CC2)c1,29,6,-1,-6,-8,50*,12,5
COc1cc(OC)c2c(-c3cccc(-c4ccc(CO)cc4)c3)cc(=O)oc2c1,.,.,-8,-65,.,42*,36,2
Cc1cccnc1NC(=O)c1ccc(OCC2CCCO2)cc1 (stereo not drawn),19,-13,-10,-7,-17,54*,34,6
CCCN(CC(=O)Nc1ccccc1C)C(=O)C1CC(=O)N(c2ccccc2C(C)CC)C1 (stereo not drawn),15,-6,-2,14,5,48*,33,4
Cc1[nH]n(-c2ccccc2)c(=O)c1C(c1cccc([N+](=O)[O-])c1)c1c(C)[nH]n(-c2ccccc2)c1=O,-30,11,15,49*,-13,64*,31,6
CC(C)C[C@H]1CNC(=S)N1CC1CCCN1C[C@H](CC(C)C)N1C[C@H](CC(C)C)N(CCc2ccccc2)C1=S (stereo partly drawn),.,.,.,11,.,.,.,.
CCN1C(=NCCc2ccc(Br)cc2)N[C@@H](c2ccccc2)[C@H](C(=O)OC)[C@H]1C,31,2,-13,20,-14,45*,12,2
CC(=O)Nc1ccc2c(c1)C(N1CC3CCC(CC3)C1)c1ccccc1-2 (stereo not drawn),.,.,.,4,.,.,.,.
Cc1ccccc1-c1nnc(-c2cccc3ccccc23)o1,.,.,.,i,.,.,.,.
Cc1ccc(S(=O)(=O)N(C)C)cc1NC(=S)Nc1cccc2ccccc12,-22,90*,56*,-313,84*,93*,21,21
CSc1ccc(/C=N/NC(=O)CNc2cccc3ccccc23)cc1,-60,73*,40,-295,48,86*,16,-3
CNC(=O)N(O)C1N(/N=C/c2ccc(N(C)C)cc2)C(=S)SC1(C)C (stereo not drawn),-4,-11,-2,-91,-7,0,.,.
CCCN1C(=O)/C(=C/c2cc(C)n(C)c2C)SC1=Nc1ccc(OC)cc1,-14,-24,3,17,-11,41*,19,9
O=C(c1cc(-c2ccc(Br)cc2)on1)N1CCCCCC1,8,-2,16,13,-13,2,.,.
CCNC(=O)C[C@@H]1C=C[C@@H](NS(=O)(=O)c2ccc(F)cc2)[C@@H](CO)O1,.,.,.,16,.,.,.,.
COc1cc(NC2CCCCC2O)c2nc(-c3ccc(Cl)cc3)ccc2c1 (stereo not drawn),-28,44,31,-9,13,55*,22,19
